From ChEMBL document CHEMBL5247577, “Improved Selective Class I HDAC and Novel Selective HDAC3 Inhibitors: Beyond Hydroxamic Acids and Benzamides” (ACS Med Chem Lett, 2019)

Key:
Histone deacetylase = experiment: Inhibition of HDAC in human HeLa cells using FLUOR DE LYS-SIRT1 as fluorogenic substrate incubated for 4 hrs by spectrophotometer based analysis; format: cell-based
Histone deacetylase 1 = Histone deacetylase 1 (Homo sapiens, UniProt Q13547); experiment: Inhibition of human recombinant his tagged HDAC1 expressed in baculovirus expression system using FLUOR DE LYS-SIRT1 as fluorogenic substrate preincubated for 10 mins followed by substrate addition and measured after 1 hr by spectrophotometer based analysis
Sequence of Histone deacetylase 1 (Q13547 whole entry): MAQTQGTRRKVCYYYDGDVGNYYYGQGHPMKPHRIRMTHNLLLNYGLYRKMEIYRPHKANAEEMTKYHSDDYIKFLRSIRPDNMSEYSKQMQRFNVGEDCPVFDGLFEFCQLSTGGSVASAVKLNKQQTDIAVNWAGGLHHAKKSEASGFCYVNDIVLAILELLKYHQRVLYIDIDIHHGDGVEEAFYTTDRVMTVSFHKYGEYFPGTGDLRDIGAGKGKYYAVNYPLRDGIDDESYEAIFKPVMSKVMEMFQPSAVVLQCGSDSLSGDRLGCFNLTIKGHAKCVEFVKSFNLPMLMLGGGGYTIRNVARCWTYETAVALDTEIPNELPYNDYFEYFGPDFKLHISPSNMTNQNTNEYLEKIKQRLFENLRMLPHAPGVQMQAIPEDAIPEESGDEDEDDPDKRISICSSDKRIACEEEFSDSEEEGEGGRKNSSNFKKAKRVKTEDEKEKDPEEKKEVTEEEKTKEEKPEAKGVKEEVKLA

[1] = target: Voltage-gated inwardly rectifying potassium channel KCNH2 (Homo sapiens, UniProt Q12809); experiment: Inhibition of hERG potassium channel incubated for 4 hrs by fluorescence polarization assay; format: toxicity
Sequence of Voltage-gated inwardly rectifying potassium channel KCNH2 (Q12809 whole entry): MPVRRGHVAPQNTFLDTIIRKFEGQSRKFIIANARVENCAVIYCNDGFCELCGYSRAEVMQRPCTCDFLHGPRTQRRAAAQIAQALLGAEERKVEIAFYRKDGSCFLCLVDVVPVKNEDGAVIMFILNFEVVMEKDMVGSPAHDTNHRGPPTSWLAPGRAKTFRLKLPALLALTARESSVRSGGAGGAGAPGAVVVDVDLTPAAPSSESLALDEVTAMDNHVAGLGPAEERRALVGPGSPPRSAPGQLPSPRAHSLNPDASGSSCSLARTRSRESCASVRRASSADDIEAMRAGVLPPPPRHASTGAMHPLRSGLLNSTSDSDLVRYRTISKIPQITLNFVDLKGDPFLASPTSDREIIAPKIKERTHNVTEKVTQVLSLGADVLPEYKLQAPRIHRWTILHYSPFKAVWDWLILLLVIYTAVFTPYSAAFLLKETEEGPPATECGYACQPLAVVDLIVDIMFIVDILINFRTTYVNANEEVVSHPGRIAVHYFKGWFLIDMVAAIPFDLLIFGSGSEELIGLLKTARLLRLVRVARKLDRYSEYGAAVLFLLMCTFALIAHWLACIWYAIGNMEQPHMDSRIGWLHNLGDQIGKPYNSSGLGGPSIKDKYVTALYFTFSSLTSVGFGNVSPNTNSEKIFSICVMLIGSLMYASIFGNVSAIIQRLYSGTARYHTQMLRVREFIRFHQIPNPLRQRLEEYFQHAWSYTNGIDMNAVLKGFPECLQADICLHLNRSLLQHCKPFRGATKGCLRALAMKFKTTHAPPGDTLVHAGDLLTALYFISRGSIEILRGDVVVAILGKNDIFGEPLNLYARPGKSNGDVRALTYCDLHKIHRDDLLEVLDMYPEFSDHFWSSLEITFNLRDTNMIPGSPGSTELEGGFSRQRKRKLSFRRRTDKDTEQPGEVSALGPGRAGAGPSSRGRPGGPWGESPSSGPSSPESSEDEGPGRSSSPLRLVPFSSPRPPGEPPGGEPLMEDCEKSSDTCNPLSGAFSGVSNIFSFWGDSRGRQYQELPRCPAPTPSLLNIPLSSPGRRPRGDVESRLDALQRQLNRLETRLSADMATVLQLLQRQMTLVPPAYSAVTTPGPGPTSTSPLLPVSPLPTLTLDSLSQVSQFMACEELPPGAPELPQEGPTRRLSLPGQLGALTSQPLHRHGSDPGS

[2] = AUC in NMRI mouse plasma at 5 to 20 mg/kg, po by LC/MS/MS analysis; format: ADME, organism-based; set-up: route po; conditions: NMRI, plasma, dose 5-20 mg/kg, read-out: AUC
Outline: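 Compound given orally as its tartrate salt at 20 mg/kg in mouse, 10 mg/kg in rat and 5 mg/kg in minipig.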

Histone deacetylase 3 = Histone deacetylase 3 (Homo sapiens, UniProt O15379); experiment: Inhibition of human HDAC3 expressed in baculovirus infected insect cells using FLUOR DE LYS-SIRT1 as fluorogenic substrate preincubated for 10 mins followed by substrate addition and measured after 1 hr by spectrophotometer based analysis
Sequence of Histone deacetylase 3 (O15379 whole entry): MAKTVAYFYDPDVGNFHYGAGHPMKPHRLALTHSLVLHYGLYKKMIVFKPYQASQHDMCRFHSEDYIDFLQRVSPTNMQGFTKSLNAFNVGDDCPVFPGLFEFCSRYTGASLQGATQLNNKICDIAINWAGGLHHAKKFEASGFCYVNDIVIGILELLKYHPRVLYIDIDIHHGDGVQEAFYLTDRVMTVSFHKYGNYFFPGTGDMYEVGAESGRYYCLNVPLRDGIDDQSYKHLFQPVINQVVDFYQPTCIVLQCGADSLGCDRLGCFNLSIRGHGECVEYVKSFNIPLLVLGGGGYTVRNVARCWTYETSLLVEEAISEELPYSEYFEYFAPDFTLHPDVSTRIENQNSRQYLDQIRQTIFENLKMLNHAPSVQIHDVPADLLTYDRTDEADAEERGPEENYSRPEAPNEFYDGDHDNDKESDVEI

Histone deacetylase 2 = Histone deacetylase 2 (Homo sapiens, UniProt Q92769); experiment: Inhibition of human HDAC2
Sequence of Histone deacetylase 2 (Q92769 whole entry): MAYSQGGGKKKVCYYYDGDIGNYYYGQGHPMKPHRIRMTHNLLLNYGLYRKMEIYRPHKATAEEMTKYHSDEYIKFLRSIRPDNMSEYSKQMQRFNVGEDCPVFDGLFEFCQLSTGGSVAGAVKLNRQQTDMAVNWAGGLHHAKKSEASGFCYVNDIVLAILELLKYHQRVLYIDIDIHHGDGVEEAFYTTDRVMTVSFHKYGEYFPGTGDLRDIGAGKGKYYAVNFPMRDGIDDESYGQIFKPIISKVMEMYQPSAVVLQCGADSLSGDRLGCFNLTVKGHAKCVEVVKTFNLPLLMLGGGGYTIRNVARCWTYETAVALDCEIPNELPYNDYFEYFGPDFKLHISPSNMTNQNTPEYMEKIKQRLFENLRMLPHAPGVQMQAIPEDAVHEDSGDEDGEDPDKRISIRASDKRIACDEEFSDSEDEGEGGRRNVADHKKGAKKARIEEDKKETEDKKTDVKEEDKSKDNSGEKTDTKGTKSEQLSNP

[3] = Metabolic stability in human hepatocyte assessed as half life; format: ADME, cell-based; conditions: hepatocytes
[4] = Metabolic stability in mouse hepatocyte assessed as half life; format: ADME, cell-based; conditions: hepatocytes
[5] = Metabolic stability in mouse plasma assessed as half life; format: ADME, cell-free
[6] = Metabolic stability in human plasma assessed as half life; format: ADME, cell-free

| EC50 (Histone deacetylase) | IC50 (Histone deacetylase 1) | SMILES | IC50 [1] | other results |
| --- | --- | --- | --- | --- |
| 412 nM | 19.6 nM | CCC(=O)CCCCC[C@H](NC(=O)Cc1c(C)[nH]c2ccc(OC)cc12)c1ncc(-c2ccc3ccccc3c2)o1 |  |  |
|  | 860 nM | CNC(=O)CCCCC[C@H](NC(=O)CCc1c[nH]c2ccccc12)c1ncc(-c2ccc(-n3cccn3)cc2)[nH]1 |  |  |
| 125 nM | 1.5 nM | CCC(=O)CCCCC[C@H](NC(=O)C1CN(C)C1)c1ncc(-c2ccc3ccccc3c2)[nH]1 |  |  |
| 873 nM | 12.2 nM | CCC(=O)CCCCC[C@H](NC(=O)C1CN(C)C1)c1ncc(-c2ccc3ccccc3c2)o1 |  |  |
|  | 6070 nM | CNC(=O)CCCCC[C@H](NC(=O)c1cncs1)c1ncc(-c2ccc(CN(C)C)cc2)[nH]1 |  |  |
| 94 nM | 2.1 nM | CCC(=O)CCCCC[C@H](NC(=O)C1CN(C)C1)c1ncc(-c2cc3ccccc3[nH]c2=O)o1 | > 30000 nM |  |
| 430 nM | 17 nM | CCC(=O)CCCCC[C@H](NC(=O)C1(F)CN(C)C1)c1ncc(-c2cc3ccccc3nc2OC)o1 | 13600 nM |  |
|  |  | CCC(=O)CCCCC[C@H](NC(=O)C1CN(C)C1)c1ncc(-c2cc3ccccc3nc2OC)[nH]1 | 3000 nM | AUC [2]: 0.9 µM·h |
| 138 nM | 3 nM | CCC(=O)CCCCC[C@H](NC(=O)Cn1ccnn1)c1ncc(-c2cc3ccccc3nc2OC)o1 | > 30000 nM |  |
| 610 nM | 30.5 nM | CCC(=O)CCCCC[C@H](NC(=O)C(=O)N1CCOCC1)c1ncc(-c2cc3ccccc3nc2OC)o1 | > 30000 nM |  |
|  | 325 nM | CNC(=O)CCCCC[C@H](NC(=O)c1cncs1)c1ncc(-c2ccc3ccccc3c2)[nH]1 |  |  |
|  | 1370 nM | CNC(=O)CCCCC[C@H](NC(=O)CCc1c[nH]c2ccccc12)c1ncc(-c2ccc(CN(C)C)cc2)[nH]1 |  |  |
| 15 nM | 3.5 nM | CCC(=O)CCCCC[C@H](NC(=O)C(C)(C)N(C)C)c1ncc(-c2cc3ccccc3nc2OC)o1 |  | IC50 (Histone deacetylase 3): < 3.5 nM; IC50 (Histone deacetylase 2): < 3.5 nM |
| 44 nM | 3.2 nM | CCC(=O)CCCCC[C@H](NC(=O)Cc1c(C)[nH]c2ccc(OC)cc12)c1ncc(-c2ccc3ccccc3c2)[nH]1 |  |  |
|  |  | CNC(=O)CCCCC[C@H](NC(=O)Cn1ccc2cc(C#N)ccc21)c1ncc(-c2ccc(CN(C)C)cc2)[nH]1 |  | half-life [3]: > 4 h; half-life [4]: > 4 h; half-life [5]: > 4 h; half-life [6]: > 4 h |

| SMILES | EC50 (Histone deacetylase) | IC50 (Histone deacetylase 1) | IC50 [1] | other results |
| --- | --- | --- | --- | --- |
| CCC(=O)CCCCC[C@H](NC(=O)C1CNC(=O)C1)c1ncc(-c2cc3ccccc3nc2OC)o1 (some centres not stated) | 208 nM | 3.2 nM | > 30000 nM |  |
| CCC(=O)CCCCC[C@H](NC(=O)C12CCN(CC1)CC2)c1ncc(-c2cc3ccccc3nc2OC)o1 | 43 nM | 1.6 nM | 190 nM | IC50 (Histone deacetylase 3): < 3.5 nM; IC50 (Histone deacetylase 2): < 3.5 nM |
